Assay [1] in a line: S. cerevisiae growth inhibition in permissive medium (OD615), pilot counter-assay for S. cerevisiae lifespan shortening project, permissive growth control (AID 705). Particulars: OD615, 24 h, at 10 µM, stronger effect = higher value. In short, it runs like this: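 Material: engineered DeaD yeast; Compound: one dose 10 µM, DMSO 0.25% final; Detection: absorbance (optical density) at 615 nm; Buffer or medium: permissive raffinose/galactose medium; Timing: 24 h exposure, 30 °C.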

Assay [2] is described as follows: S. cerevisiae growth inhibition in restrictive medium, OD615, pilot screen, restrictive growth control, yeast lifespan reduction project (AID 706;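 active = growth inhibition above a set limit, 3 SD over mean compound inhibition, in both replicates, cut at about 43% in these data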;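 also: modified DeaD lifespan yeast strain shifted to restrictive glucose medium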). To be noted: OD615, 48 h, at 10 µM, stronger effect = higher value. The gist of the method:
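Buffer or medium: restrictive glucose medium (CSMM-D); test system: modified S. cerevisiae; doses: single dose of 10 µM compound final, 0.25% DMSO; schedule: 48 h compound exposure at 30 °C; detection: absorbance (optical density) measured at 615 nm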

Assay [3] can be described thus: doxorubicin toxicity protection in MRP-1 cells – H69AR cells, CellTiter-Glo, duplicate, MRP-1 activator project, pilot screen (AID 807;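 active = viability increase at or above a cutoff of the median across tested compounds plus 3 SD, cut at about 8.5% in these data, passing the limit was not always enough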;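 also: compound pretreatment 18-22 h then 72 h combined with doxorubicin; 0% = doxorubicin alone and 100% = vehicle without doxorubicin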). To be noted: H69AR viability with doxorubicin, CellTiter-Glo luminescence; at 10 µM; stronger effect = higher value. (Cellular ATP, detected with luciferase, serves as a proxy for viable cell number.)
Assay [4] in a line: viability of HCT116 without oncogenic beta-catenin – human colon tumor cells, pilot screen (AID 823;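 active = cell viability at or below a set limit in both duplicate runs, the limit being the all-compound median minus 4 SD, cut at about 23% in these data, passing the limit was not always enough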;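 also: 0% = wells killed by 20 µM Hyamine and 100% = untreated DMSO cell wells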). Particulars: HCT116 beta-catenin knockout viability, CellTiter-Glo, 60 h; at 10 µM; stronger effect = lower value.
The nature of assay [5]: RAM pathway blockade in budding yeast – dse1pr::URA3 reporter, 5-FOA selection, pilot screen (AID 869;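 active = inhibition over a set limit, the all-compound mean plus 3 SD, in both replicate runs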;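 also: 0% = DMSO wells with no growth and 100% = 10 µM 1-NA-PP1 with full growth; RAM network block rescues cells from 5-FOA so hits raise OD615 growth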). To be noted: S. cerevisiae dse1pr::URA3 5-FOA growth, OD615, 2 d; at 10 µM; stronger effect = higher value; strain carries analog-sensitive mutant Cbk1 kinase.
Assay [6] in a line: RAM signaling pathway blockade in yeast – S. cerevisiae, Pdr1DBD-CYC8 efflux-inhibited sensitized strain, primary screen (AID 1298;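 active = RAM network inhibition above 8.4% in each of two replicates, 3 SD over the compound average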;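 also: 0% = DMSO untreated cells without growth and 100% = 10 µM 1-NA-PP1 full growth; higher means more yeast growth rescued from 5-FOA killing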). Particulars: S. cerevisiae cbk1-as DSE1-URA3 strain, 5-FOA growth OD615, 2 d; at 50 µM; stronger effect = higher value.

The structures appear in SMILES notation. Unmarked numbers belong to inactive results. Inconclusive results are not listed. Activity calls are given as the source filed them.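 The calls were made as follows, unless noted: active = growth inhibition above 25% in both replicates, a cutoff set 3 SD above the mean; inconclusive = above 25% in only one replicate; inactive = the rest.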

A word on the viability: it is the share of living cells, or the viability signal relative to a control. Usually inhibition stands for the drop in the measured response relative to a control, in per cent. As for `Cc1ccccc1C(=O)Nc1nnc(-c2ccc(F)cc2)o1`, the growth inhibition in assay [1] was -3.21%; in assay [2] it was 11.5%. The viability increase in assay [3] is -2.91%. The viability in assay [4] is 33%. Besides, in assay [5], the inhibition was 0.6%. Also, the RAM network inhibition in assay [6] is 4.65%.

Take `O=C1c2ccccc2C(=O)N1CCCC(=O)N1CCc2ccccc21`: the growth inhibition was -21.9% in assay [1] and 8.75% in assay [2]. Moreover, the viability increase in assay [3] is -0.37%. Also, the viability in assay [4] was 95.7%. Moreover, in assay [5], the inhibition is 2.44%. The RAM network inhibition in assay [6] is 10.1%.

For `O=C(CN1CCN(c2ccccn2)CC1)Nc1cccc(C(F)(F)F)c1`, the growth inhibition in assay [1] is -3.17%; in assay [2], 5.07%. Moreover, the viability increase in assay [3] is -1.96%. The viability in assay [4] was 97.9%. Besides, the inhibition in assay [5] was 2.27%. Besides, the RAM network inhibition in assay [6] is 2.45%.

For `CN1CCc2c(sc3c2c(=O)n(-c2ccc(Cl)cc2)c2nncn32)C1`, the growth inhibition in assay [1] is -12.1%; in assay [2], 7.29%. The viability increase in assay [3] was 0.1%. Further, the viability in assay [4] was 92.1%. In addition, the inhibition in assay [5] was 1.45%. The RAM network inhibition in assay [6] was 2.09%.

In the case of `Cc1c(NC(=O)CCC2CCCCC2)c(=O)n(-c2ccccc2)n1C`, the growth inhibition is 5.74% in assay [1] and 3.62% in assay [2]. In addition, the viability increase in assay [3] was -0.39%. Moreover, the viability in assay [4] was 99.4%. Further, the inhibition in assay [5] is 0.965%. Besides, in assay [6], the RAM network inhibition was 3.28%.

In the case of `CCCCC(NC(C)=O)c1nc2ccccc2n1CCCC` (stereo not given), the growth inhibition in assay [1] is -16.8%; in assay [2], -12.2%. In addition, the viability increase in assay [3] is -4.34%. In addition, the viability in assay [4] is 86.6%. In addition, the inhibition in assay [5] was 1.69%. Besides, the RAM network inhibition in assay [6] is 4.56%.

With `Cc1cc2cc(CN(Cc3ccc4c(c3)OCO4)C(=O)c3cnccn3)c3nnnn3c2cc1C`, the growth inhibition is -6.95% in assay [1] and 6.71% in assay [2]. The viability increase in assay [3] was -5.49%. Also, in assay [4], the viability is 87.2%. Besides, in assay [5], the inhibition is 2.06%. The RAM network inhibition in assay [6] was 5.81%.

As to `CCOC(=O)c1ccccc1NC(=O)CC1Nc2ccccc2NC1=O` (stereo not given), the figures for the growth inhibition in assay [1] and in assay [2] were -2.62% and -8.37%, respectively. The viability increase in assay [3] is -8.1%. For the same compound, the viability in assay [4] was 55.7%. Moreover, the inhibition in assay [5] was 2.19%. Further, the RAM network inhibition in assay [6] was 6.39%.

With `Cc1c(C(=O)N(C)Cc2ccccc2)oc2ccc(S(=O)(=O)N3CCCC3)cc12`, the growth inhibition in assay [1] is -18.8%; in assay [2] it was -11.4%. In addition, in assay [3], the viability increase was -5.85%. Further, in assay [4], the viability is 54.3%. The inhibition in assay [5] was 0.18%. In addition, the RAM network inhibition in assay [6] is 4.09%.

For `NC1=C(c2ccc(F)cc2)C(=O)CS1`, the growth inhibition was -17.2% in assay [1] and 4.04% in assay [2]. Further, the viability increase in assay [3] is -1.22%. Also, the viability in assay [4] is 91.1%. Also, in assay [5], the inhibition is 1.85%. Also, the RAM network inhibition in assay [6] is 5.83%.

As for `CC(NC(=O)C(C)(C)C)c1nc2ccccc2n1C` (stereo not given), the growth inhibition in assay [1] is 5.72%; in assay [2] it was 5.71%. For the same compound, in assay [3], the viability increase is -3.14%. Moreover, the viability in assay [4] is 95.1%. Besides, the inhibition in assay [5] is 0.63%. In addition, in assay [6], the RAM network inhibition was 3.17%.

As for `O=C(CCS(=O)(=O)c1ccccc1)Nc1nc2c(s1)COc1ccccc1-2`, the growth inhibition in assay [1] was -11.8%; in assay [2] it was -10.9%. In assay [3], the viability increase is -8.46%. The viability in assay [4] is 5.88% (active). Moreover, the inhibition in assay [5] is 1.32%. Besides, the RAM network inhibition in assay [6] is 3.55%.

For `OCC1(c2cc(C(F)(F)F)n[nH]2)CCCCC1`, the growth inhibition in assay [1] was 5.65%; in assay [2], -0.23%. For the same compound, the viability increase in assay [3] is -2.12%. For the same compound, the viability in assay [4] is 91.4%. Further, the inhibition in assay [5] is 1.2%. Moreover, in assay [6], the RAM network inhibition is -0.68%.

On to `CC1(C)Cc2c(sc3c2c(=N)n(Cc2ccco2)c(=O)n3CC(=O)Nc2cccc(Cl)c2)CO1`, for which the values for the growth inhibition in assay [1] and in assay [2] were -9.23% and -8.69%, respectively. The viability increase in assay [3] is -6.27%. Further, the viability in assay [4] is 75%. In addition, the inhibition in assay [5] was 3.25%. For the same compound, the RAM network inhibition in assay [6] is 5.15%.

In the case of `Cc1ccc2c(c1)c(C)c(C)n2CC(O)Cn1nnc2ccccc21` (stereo not given), the growth inhibition in assay [1] is -9.66%; in assay [2] it was -5.1%. In addition, the viability increase in assay [3] is -5.06%. In addition, the viability in assay [4] was 82.3%. In addition, the inhibition in assay [5] is 0.335%. Also, the RAM network inhibition in assay [6] was 2.28%.

In the case of `Cc1cc(C)c(C#N)c(=N)o1`, the growth inhibition in assay [1] is 23.3%; in assay [2], 20.7%. For the same compound, in assay [3], the viability increase was -3.83%. For the same compound, the viability in assay [4] is 87.2%. Also, the inhibition in assay [5] is 1.2%. For the same compound, the RAM network inhibition in assay [6] was 8.54%.

On to `Cc1ccc(S(=O)(=O)N2CCC(C(=O)N[C@@H](C)C(=O)NCC3CCCO3)CC2)cc1` (stereo not given in full), for which the values for the growth inhibition in assay [1] and in assay [2] were -19.6% and -9.68%, respectively. For the same compound, the viability increase in assay [3] was -2.65%. The viability in assay [4] was 97%. In addition, in assay [5], the inhibition is 2.1%. Also, in assay [6], the RAM network inhibition is -0.73%.

On to `C(=N\c1nccs1)/c1c[nH]c2ccccc12`, for which the growth inhibition is -17.6% in assay [1] and 7.43% in assay [2]. Moreover, the viability increase in assay [3] was -4.92%. The viability in assay [4] is 92.4%. Moreover, the inhibition in assay [5] was 2.52%. In addition, the RAM network inhibition in assay [6] was 3.02%.

As to `CCC(=O)N1CCc2cc(Br)cc(S(=O)(=O)CCC(=O)NCc3ccco3)c21`, the growth inhibition in assay [1] is -26.8%; in assay [2], 0.16%. Besides, the viability increase in assay [3] was -4.1%. Moreover, the viability in assay [4] is 94.9%. Besides, in assay [5], the inhibition was 2.91%. The RAM network inhibition in assay [6] was 4.36%.

Regarding `COC(=O)c1cc(=O)n(Cc2ccco2)c(=Nc2ccc(F)c(Cl)c2)s1`, the growth inhibition in assay [1] is -17.1%; in assay [2] it was -11.1%. The viability increase in assay [3] is -8.24%. For the same compound, in assay [4], the viability was 9.25% (active). In assay [5], the inhibition is 2.19%. For the same compound, in assay [6], the RAM network inhibition is 10.1%.

The record behind these values is PubChem BioAssay.
